No end group written: not given here.
How the values were obtained:
C3a receptor [1] = assay: C3a-induced Ca2+ mobilization, LAD2 cells; assay type: cell-based, human
In short: (§1)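 LAD2 cells, kept in StemPro-34 with 100 ng/ml hSCF, were loaded with indo-1 AM (1 μM) for 30 min at room temperature. They were washed and resuspended in HEPES-buffered saline at 0.2 × 10^6 cells per run. E. coli LPS (serotype R515) was given as a 2 min pre-incubation or premixed with the peptide, followed by C3a. Fluorescence was read at excitation 355 nm and emission 410 nm. Traces are representative of three experiments.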

C3a receptor [2] = assay: C3a-induced degranulation, LAD2 cells; assay type: cell-based, human; details: LPS 1 and 10 μg/ml, C3a 10 nM, three experiments
In short: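 LAD2 cells (5 × 10^3 per well) in HEPES buffer with 0.1% BSA were pre-treated with buffer or E. coli LPS, then stimulated. Percent β-hexosaminidase release was taken against unstimulated cells lysed in 0.1% Triton X-100. Mean ± SEM, three experiments; two-way ANOVA with Bonferroni.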

[3] = test system: LAD2 cells endogenously expressing MrgX2; assay: Degranulation; assay type: cell-based, human; details: for effect of E. coli-LPS on HDP-induced mast cell degranulation (summary): Discussion summary
[4] = test system: untransfected RBL-2H3 cells, which do not express MrgX2; details: no MrgX2; cited from earlier work
macrophages = details: cited from earlier work
[5] = test system: untransfected RBL-2H3 cells, which do not express MrgX2; details: no MrgX2; cited from earlier work; remark: listed apart in the source
[6] = test system: LAD2 cells endogenously expressing MrgX2; assay: Ca2+ mobilization, LAD2 cells; assay type: cell-based, human; details: for effect of E. coli-LPS on HDP-induced Ca2+ mobilization (summary): Discussion summary
In short: as §1

Row | Substance | effect of mixture of E. coli-LPS and hBD3 on C3a-induced Ca2+ mobilization (C3a receptor [1]; LPS 1 μg/ml + hBD3 100 nM, then C3a 10 nM) | effect of E. coli-LPS on C3a-induced Ca2+ response (C3a receptor [1]; LPS 1 μg/ml preincubated, C3a 10 nM) | effect of E. coli-LPS on C3a-induced Ca2+ response (LL-37 experiment) (C3a receptor [1]; LPS 10 μg/ml, pre-incubated or mixed with LL-37 1 μM, C3a 10 nM) | effect of E. coli-LPS on C3a-induced degranulation (C3a receptor [2]) | effect of E. coli-LPS on HDP-induced mast cell degranulation (summary) [3] | effect of E. coli-LPS on hBD3-induced degranulation ([3]; LAD2, LPS 1 and 10 μg/ml, hBD3 100 nM, mean ± SEM of three experiments) | degranulation in untransfected RBL-2H3 cells, earlier work [4] | inhibition of LPS-induced cytokine generation in macrophages, hBD3 (macrophages) | Ca2+ mobilization in untransfected RBL-2H3 cells, earlier work [5] | effect of E. coli-LPS on HDP-induced Ca2+ mobilization (summary) [6] | effect of premixed E. coli-LPS on hBD3-induced Ca2+ response ([6]; LAD2, LPS 1 μg/ml premixed with hBD3 100 nM) | effect of E. coli-LPS preincubation on hBD3-induced Ca2+ response ([6]; LAD2, LPS 1 μg/ml, 2 min preincubation, hBD3 100 nM) | intracellular Ca2+ response in LAD2 cells ([6]; hBD3 100 nM, not back to basal level even after 5 min) | effect of E. coli-LPS on LL-37-induced degranulation ([3]; LAD2, LPS 10 μg/ml, LL-37 1 μM, three experiments) | effect of E. coli-LPS on LL-37-induced Ca2+ mobilization ([6]; LAD2, LPS 10 μg/ml, 2 min pre-incubation or added simultaneously, LL-37 1 μM)
1 | C3a: anaphylatoxin C3a; native complement C3a from Complement Technology | not affected | no effect | no effect on the response to C3a | did not inhibit the response to C3a |  |  |  |  |  |  |  |  |  |  | 
2 | Human β-defensin3 (GIINTLQKYYCRVRGGRCAVLSCLPKEEQIGKCSTRGRKCCRRKK; not fully specified; ends and bridges not checked; UniProt P81534 23-67, looked up) [hBD3] |  |  |  |  | almost complete inhibition | substantial inhibition | unresponsive | inhibit LPS-induced cytokine generation in macrophages | unresponsive | almost complete inhibition | to the same extent as the 2 min pre-incubation protocol | complete inhibition | sustained intracellular Ca^2+ response |  | 
3 | LL-37: human cathelicidin, host defense peptide |  |  |  |  | almost complete inhibition |  | unresponsive |  | unresponsive | almost complete inhibition |  |  |  | blocked | ablated
